Key:
[1] = Selectivity index, ratio of CC50 for African green monkey Vero cells to IC50 for chloroquine-resistant Plasmodium falciparum K1 asynchronous cultures infected in human erythrocytes; assay type: toxicity, cell-based; conditions: read-out: Ratio CC50/IC50
[2] = Resistance index, ratio of IC50 for chloroquine-resistant Plasmodium falciparum K1 asynchronous cultures infected in human erythrocytes to IC50 for chloroquine-sensitive Plasmodium falciparum 3D7 asynchronous cultures infected in human erythrocytes; assay type: functional
[3] = Cytotoxicity against African green monkey Vero cells after 3 days by resazurin dye based fluorescence assay; assay type: cell-based; conditions: chlorocebus sabaeus
Method in brief: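 VERO kidney cells kept in MEM with 15% FBS, 5% CO₂, 37 °C. Cells exposed to serial compound dilutions for three days. Then 10% resazurin added as viability marker. Fluorescence read at Ex 530 ± 25 nm / Em 590 ± 25 nm. Median cytotoxic concentration (CC₅₀) calculated from readings.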

Plasmodium falciparum [4] = test: Antiplasmodial activity against chloroquine-resistant Plasmodium falciparum K1 asynchronous cultures infected in human erythrocytes measured after 72 hrs by SYBR Green1 dye based fluorescence assay; assay type: functional, organism-based; conditions: K1, 72 h
Method in brief: (§1)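 Parasites kept in human erythrocytes at 5% hematocrit in RPMI-1640 (HEPES) with 0.5% AlbuMaxII, 0.2% glucose, 0.2% bicarbonate, 15 µM hypoxanthine, 37 °C, CO₂. Two-fold serial dilutions spanning 5 µM to 78 nM were applied to asynchronous cultures at 0.8-1% parasitaemia, 1% haematocrit, for 72 h. SYBR Green I lysis buffer was added for 2 h, with fluorescence read at Ex 485/Em 535 nm. IC50 was derived from DNA signal against drug-free controls.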

Plasmodium falciparum [5] = test: Antiplasmodial activity against chloroquine-sensitive Plasmodium falciparum 3D7 asynchronous cultures infected in human erythrocytes measured after 72 hrs by SYBR Green1 dye based fluorescence assay; assay type: functional, organism-based; conditions: 3D7, 72 h; method in brief: as §1
[6] = Selectivity index, ratio of CC50 for African green monkey Vero cells to IC50 for chloroquine-sensitive Plasmodium falciparum 3D7 asynchronous cultures infected in human erythrocytes; assay type: toxicity, cell-based; conditions: read-out: Ratio CC50/IC50
Plasmodium falciparum [7] = test: Growth inhibition of Plasmodium falciparum D6 infected in human erythrocytes assessed as reduction in [3H]-isoleucine incorporation pretreated for 24 hrs followed by [3H]-isoleucine addition and measured after 18 hrs by liquid scintillation counting method; assay type: functional, organism-based
Plasmodium falciparum [8] = test: Growth inhibition of Plasmodium falciparum ITG2 infected in human erythrocytes assessed as reduction in [3H]-isoleucine incorporation pretreated for 24 hrs followed by [3H]-isoleucine addition and measured after 18 hrs by liquid scintillation counting method; assay type: functional, organism-based

SMILES	selectivity ratio [1]	Ratio IC50 [2]	CC50 at 72 h [3]	IC50 (Plasmodium falciparum [4])	IC50 (Plasmodium falciparum [5])	selectivity ratio [6]	IC50 (Plasmodium falciparum [7])	IC50 (Plasmodium falciparum [8])
COC(=O)C[C@@H]([C@H]1O[C@@H]2OC(C)(C)O[C@@H]2[C@H]1OCc1ccccc1)n1cnc2c(N)ncnc21	14.3	1.07	68.4 µM	4.79 µM	4.44 µM	15.4	–	–
CC(=O)c1ccc(-n2cnc3c(N)ncnc32)cc1	–	–	–	–	> 5 µM	–	–	–
CC1(C)O[C@H]2O[C@H]([C@@H](CCO)n3cnc4c(N)ncnc43)[C@H](Oc3ccccc3[N+](=O)[O-])[C@H]2O1	12.7	0.9	51.8 µM	2.37 µM	3.13 µM	11.5	–	–
CCCCCCCCCCCCNc1ncnc2c1ncn2[C@@H](CC(=O)OCC)[C@H]1O[C@@H]2OC(C)(C)O[C@@H]2[C@H]1OCc1ccccc1	72.1	1.28	81.5 µM	1.13 µM	0.88 µM	92.6	–	–
CC1(C)O[C@H]2O[C@H]([C@H](CCO)n3cnc4c(NCc5ccccc5)ncnc43)[C@H](OCc3ccccc3)[C@H]2O1	25.8	0.75	61.2 µM	4.44 µM	3.99 µM	19.6	–	–
CC1(C)O[C@H]2O[C@H]([C@H](CCO)n3cnc4c(N)ncnc43)[C@H](OCc3ccccc3)[C@H]2O1	19.5	1.15	97.1 µM	4.99 µM	4.31 µM	22.5	–	–
CCOC(=O)CCn1cnc2c(N)ncnc21	–	–	–	–	> 5 µM	–	–	–
CC1(C)O[C@H]2O[C@H]([C@H](CCO)n3cnc4c(N)ncnc43)[C@H](Oc3ccccc3[N+](=O)[O-])[C@H]2O1	33.3	1.11	148 µM	4.7 µM	3.62 µM	37.1	–	–
COC(=O)C[C@H]([C@H]1O[C@@H]2OC(C)(C)O[C@@H]2[C@H]1OCc1ccccc1)n1cnc2c(N)ncnc21	21.1	0.99	86.3 µM	4.09 µM	4.12 µM	20.9	–	–
CC(O)c1ccc(-n2cnc3c(N)ncnc32)cc1 (stereo not given)	–	–	–	–	> 5 µM	–	–	–
CC1(C)O[C@H]2O[C@H]([C@@H](CCO)n3cnc4c(NCc5ccccc5)ncnc43)[C@H](OCc3ccccc3)[C@H]2O1	15	1.21	74.9 µM	4.99 µM	4.11 µM	18.2	–	–
CCOC(=O)C[C@@H]([C@H]1O[C@@H]2OC(C)(C)O[C@@H]2[C@H]1Oc1ccccc1N)n1cnc2c(N)ncnc21	< 17.9	>1.11	89.7 µM	> 5 µM	4.47 µM	20.1	–	–
CCOC(=O)C[C@H]([C@H]1O[C@@H]2OC(C)(C)O[C@@H]2[C@H]1OCc1ccccc1)n1cnc2c(NCc3ccccc3)ncnc21	23.5	0.63	53.3 µM	2.27 µM	3.6 µM	14.8	–	–
CCOC(=O)C[C@@H]([C@H]1O[C@@H]2OC(C)(C)O[C@@H]2[C@H]1Oc1ccccc1[N+](=O)[O-])n1cnc2c(N)ncnc21	19.5	1.38	96.3 µM	4.93 µM	3.56 µM	27.1	–	–
CCCCCCCCCCCCNc1ncnc2c1ncn2[C@H](CC(=O)OCC)[C@H]1O[C@@H]2OC(C)(C)O[C@@H]2[C@H]1OCc1ccccc1	17.5	2.54	45 µM	2.57 µM	1.01 µM	44.5	–	–
CCOC(=O)C[C@@H]([C@H]1O[C@@H]2OC(C)(C)O[C@@H]2[C@H]1OCc1ccccc1)n1cnc2c(NCc3ccccc3)ncnc21	50.4	0.7	57.5 µM	1.14 µM	1.61 µM	35.7	–	–
CCOC(=O)C[C@H]([C@H]1O[C@@H]2OC(C)(C)O[C@@H]2[C@H]1Oc1ccccc1[N+](=O)[O-])n1cnc2c(N)ncnc21	28	1	119 µM	4.25 µM	4.24 µM	28.1	–	–
CN(C/C=C/CN)C[C@H]1O[C@@H](n2cnc3c(N)ncnc32)[C@H](O)[C@@H]1O	–	–	–	–	–	–	2 to 3 µM	2 to 3 µM
CC1(C)O[C@H]2O[C@H]([C@H](CCO)n3cnc4c(N)ncnc43)[C@@H](OCc3ccccc3)[C@H]2O1	31.5	1.29	148 µM	4.09 µM	4.52 µM	40.9	–	–
CC1(C)O[C@H]2O[C@H]([C@H](CC(=O)O)n3cnc4c(N)ncnc43)[C@H](Oc3ccccc3N)[C@H]2O1	18	–	67.1 µM	3.72 µM	4.82 µM	13.9	–	–
